From ChEMBL document CHEMBL5653631, “A Potent and Selective ULK1 Inhibitor Suppresses Autophagy and Sensitizes Cancer Cells to Nutrient Stress” (iScience, 2018) come the findings set out here.

Structures are written as SMILES.

Assay [1] concerns the target NT-3 growth factor receptor (Homo sapiens) (UniProt Q16288). In words: Inhibition of human recombinant TRKC at 15 nM in presence of ATP by radiometric assay relative to control.
For assay [2], the target named is T1, Testis-specific serine/threonine-protein kinase 4 (Homo sapiens) (UniProt Q6SA08).
T1 sequence (whole entry): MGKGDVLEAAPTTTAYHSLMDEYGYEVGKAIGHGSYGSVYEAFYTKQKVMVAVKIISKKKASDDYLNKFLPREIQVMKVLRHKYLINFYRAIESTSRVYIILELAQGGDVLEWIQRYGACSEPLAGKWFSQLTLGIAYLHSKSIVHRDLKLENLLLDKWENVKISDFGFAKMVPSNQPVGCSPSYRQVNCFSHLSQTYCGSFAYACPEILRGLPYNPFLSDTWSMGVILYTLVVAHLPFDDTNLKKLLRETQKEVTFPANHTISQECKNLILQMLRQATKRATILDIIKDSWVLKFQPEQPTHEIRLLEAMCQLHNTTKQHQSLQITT
The assay can be described thus: Inhibition of human recombinant TSSK4 at 15 nM in presence of ATP by radiometric assay relative to control.

Assay [3] concerns the target T2, Aurora kinase A (Homo sapiens) (UniProt O14965).
T2 sequence (whole entry): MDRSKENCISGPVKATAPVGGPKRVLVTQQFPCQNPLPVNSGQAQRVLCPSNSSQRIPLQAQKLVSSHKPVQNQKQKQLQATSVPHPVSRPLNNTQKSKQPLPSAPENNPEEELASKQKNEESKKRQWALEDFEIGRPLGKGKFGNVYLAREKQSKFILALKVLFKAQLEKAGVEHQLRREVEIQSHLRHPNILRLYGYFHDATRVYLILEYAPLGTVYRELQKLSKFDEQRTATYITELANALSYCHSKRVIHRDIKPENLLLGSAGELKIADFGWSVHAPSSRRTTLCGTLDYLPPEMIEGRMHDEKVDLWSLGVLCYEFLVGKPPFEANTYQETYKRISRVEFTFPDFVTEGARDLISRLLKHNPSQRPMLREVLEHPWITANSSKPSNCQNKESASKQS
The assay can be described thus: Inhibition of human recombinant AurA at 15 nM related to control ULK1. The gist of the method:
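Panel of 327 recombinant human kinases, each assayed in vitro by radiometric activity assay in duplicate at a single inhibitor concentration per compound, chosen with reference to its ULK1 inhibition. Activity remaining was expressed as percent of vehicle control, and percent inhibition was calculated as 100 minus percent activity remaining.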

Assay [4] addresses Platelet-derived growth factor receptor alpha (Homo sapiens) (UniProt P16234). In words: Inhibition of human recombinant PDGFRa at 15 nM related to control ULK1.
Assay [5] concerns the target High affinity nerve growth factor receptor (Homo sapiens) (UniProt P04629). The assay can be described thus: Inhibition of human recombinant TRKA at 15 nM related to control ULK1.
Assay [6] has as its target Receptor tyrosine-protein kinase erbB-2 (Homo sapiens) (UniProt P04626). In words: Inhibition of human recombinant ErbB2 at 40 nM in presence of ATP by radiometric assay relative to control.
For assay [7], the target named is T3, Protein kinase C epsilon type (Homo sapiens) (UniProt Q02156).
T3 sequence (whole entry): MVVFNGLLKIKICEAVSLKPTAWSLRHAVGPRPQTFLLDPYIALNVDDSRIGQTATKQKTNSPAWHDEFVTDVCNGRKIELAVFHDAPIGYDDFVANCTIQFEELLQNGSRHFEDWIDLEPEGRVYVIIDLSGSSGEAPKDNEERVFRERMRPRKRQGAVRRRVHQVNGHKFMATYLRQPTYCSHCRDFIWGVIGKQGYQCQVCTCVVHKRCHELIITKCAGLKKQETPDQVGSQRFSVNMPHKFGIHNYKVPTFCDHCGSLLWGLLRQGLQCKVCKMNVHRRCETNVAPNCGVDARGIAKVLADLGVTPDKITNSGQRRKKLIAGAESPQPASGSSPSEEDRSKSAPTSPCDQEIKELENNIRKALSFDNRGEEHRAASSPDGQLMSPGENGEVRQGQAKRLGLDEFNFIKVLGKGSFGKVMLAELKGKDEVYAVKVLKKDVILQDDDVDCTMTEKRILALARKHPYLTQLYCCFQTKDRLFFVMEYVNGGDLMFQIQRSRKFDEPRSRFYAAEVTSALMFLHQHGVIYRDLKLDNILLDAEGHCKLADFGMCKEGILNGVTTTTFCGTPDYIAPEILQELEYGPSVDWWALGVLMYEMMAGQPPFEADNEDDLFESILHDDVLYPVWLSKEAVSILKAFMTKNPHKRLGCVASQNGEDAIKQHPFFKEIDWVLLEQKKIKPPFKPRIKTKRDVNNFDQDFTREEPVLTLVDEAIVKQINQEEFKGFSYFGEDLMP
The assay can be described thus: Inhibition of human recombinant PKCe at 40 nM in presence of ATP by radiometric assay relative to control.

The target in assay [8] is Serine/threonine-protein kinase tousled-like 2 (Homo sapiens) (UniProt Q86UE8). In words: Inhibition of human recombinant TLK2 at 40 nM in presence of ATP by radiometric assay relative to control.
Assay [9] concerns the target T4, Serine/threonine-protein kinase NLK (Homo sapiens) (UniProt Q9UBE8).
T4 sequence (whole entry): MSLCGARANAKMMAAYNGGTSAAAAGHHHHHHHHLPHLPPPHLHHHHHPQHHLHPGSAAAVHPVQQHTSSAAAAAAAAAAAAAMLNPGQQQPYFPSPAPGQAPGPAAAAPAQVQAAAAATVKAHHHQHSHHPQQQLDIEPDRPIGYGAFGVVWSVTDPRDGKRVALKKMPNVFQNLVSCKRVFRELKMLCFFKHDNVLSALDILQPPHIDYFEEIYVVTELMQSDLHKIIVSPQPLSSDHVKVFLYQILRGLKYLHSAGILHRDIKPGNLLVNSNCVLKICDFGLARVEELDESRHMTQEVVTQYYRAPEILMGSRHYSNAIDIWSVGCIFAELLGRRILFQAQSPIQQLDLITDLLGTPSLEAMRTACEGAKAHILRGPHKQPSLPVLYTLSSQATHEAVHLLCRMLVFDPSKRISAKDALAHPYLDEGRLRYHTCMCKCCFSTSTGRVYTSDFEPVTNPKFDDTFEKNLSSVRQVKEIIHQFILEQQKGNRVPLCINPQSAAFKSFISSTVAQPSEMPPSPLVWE
The assay can be described thus: Inhibition of human recombinant NLK at 40 nM related to control ULK1.

Assay [10] deals with Serine/threonine-protein kinase PAK 3 (Homo sapiens) (UniProt O75914). The assay can be described thus: Inhibition of human recombinant PAK3 at 500 nM in presence of ATP by radiometric assay relative to control.
Chain of Serine/threonine-protein kinase PAK 3 (Homo sapiens) (O75914 whole entry, looked up): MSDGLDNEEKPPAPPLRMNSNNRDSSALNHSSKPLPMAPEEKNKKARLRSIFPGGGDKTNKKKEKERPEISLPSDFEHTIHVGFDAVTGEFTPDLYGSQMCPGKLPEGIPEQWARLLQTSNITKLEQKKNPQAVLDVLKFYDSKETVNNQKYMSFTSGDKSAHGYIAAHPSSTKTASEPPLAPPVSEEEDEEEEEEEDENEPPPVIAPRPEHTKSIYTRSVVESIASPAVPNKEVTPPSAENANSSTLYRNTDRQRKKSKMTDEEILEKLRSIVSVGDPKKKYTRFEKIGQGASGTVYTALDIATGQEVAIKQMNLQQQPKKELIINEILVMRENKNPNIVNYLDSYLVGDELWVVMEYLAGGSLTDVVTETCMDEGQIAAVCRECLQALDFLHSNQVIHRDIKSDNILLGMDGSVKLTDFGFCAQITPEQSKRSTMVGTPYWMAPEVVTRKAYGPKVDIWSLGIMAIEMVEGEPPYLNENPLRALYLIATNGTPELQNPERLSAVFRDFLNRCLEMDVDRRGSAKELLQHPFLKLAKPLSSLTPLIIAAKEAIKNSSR

Chain of Serine/threonine-protein kinase tousled-like 2 (Homo sapiens) (Q86UE8 whole entry, looked up): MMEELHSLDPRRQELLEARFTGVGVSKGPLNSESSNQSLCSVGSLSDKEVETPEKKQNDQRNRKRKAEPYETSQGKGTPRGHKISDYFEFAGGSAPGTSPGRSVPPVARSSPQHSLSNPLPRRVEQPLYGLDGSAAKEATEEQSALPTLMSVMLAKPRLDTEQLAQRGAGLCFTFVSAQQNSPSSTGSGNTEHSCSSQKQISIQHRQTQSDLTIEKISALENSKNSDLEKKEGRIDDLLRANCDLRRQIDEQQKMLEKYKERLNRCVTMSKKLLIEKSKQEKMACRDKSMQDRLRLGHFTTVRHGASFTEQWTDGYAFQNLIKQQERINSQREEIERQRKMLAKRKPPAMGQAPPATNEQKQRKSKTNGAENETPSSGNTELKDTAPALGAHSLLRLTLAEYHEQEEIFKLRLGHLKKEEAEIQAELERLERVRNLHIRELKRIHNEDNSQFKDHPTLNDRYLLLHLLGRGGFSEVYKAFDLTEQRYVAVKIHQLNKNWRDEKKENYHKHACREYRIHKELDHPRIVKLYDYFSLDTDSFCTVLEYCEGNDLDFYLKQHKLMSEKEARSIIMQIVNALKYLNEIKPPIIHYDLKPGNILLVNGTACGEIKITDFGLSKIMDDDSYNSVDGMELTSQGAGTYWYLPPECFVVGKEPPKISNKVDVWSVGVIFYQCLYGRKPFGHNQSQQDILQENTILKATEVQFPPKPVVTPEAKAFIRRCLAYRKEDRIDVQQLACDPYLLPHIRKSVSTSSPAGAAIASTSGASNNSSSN
Chain of NT-3 growth factor receptor (Homo sapiens) (Q16288 32-839 limits assumed): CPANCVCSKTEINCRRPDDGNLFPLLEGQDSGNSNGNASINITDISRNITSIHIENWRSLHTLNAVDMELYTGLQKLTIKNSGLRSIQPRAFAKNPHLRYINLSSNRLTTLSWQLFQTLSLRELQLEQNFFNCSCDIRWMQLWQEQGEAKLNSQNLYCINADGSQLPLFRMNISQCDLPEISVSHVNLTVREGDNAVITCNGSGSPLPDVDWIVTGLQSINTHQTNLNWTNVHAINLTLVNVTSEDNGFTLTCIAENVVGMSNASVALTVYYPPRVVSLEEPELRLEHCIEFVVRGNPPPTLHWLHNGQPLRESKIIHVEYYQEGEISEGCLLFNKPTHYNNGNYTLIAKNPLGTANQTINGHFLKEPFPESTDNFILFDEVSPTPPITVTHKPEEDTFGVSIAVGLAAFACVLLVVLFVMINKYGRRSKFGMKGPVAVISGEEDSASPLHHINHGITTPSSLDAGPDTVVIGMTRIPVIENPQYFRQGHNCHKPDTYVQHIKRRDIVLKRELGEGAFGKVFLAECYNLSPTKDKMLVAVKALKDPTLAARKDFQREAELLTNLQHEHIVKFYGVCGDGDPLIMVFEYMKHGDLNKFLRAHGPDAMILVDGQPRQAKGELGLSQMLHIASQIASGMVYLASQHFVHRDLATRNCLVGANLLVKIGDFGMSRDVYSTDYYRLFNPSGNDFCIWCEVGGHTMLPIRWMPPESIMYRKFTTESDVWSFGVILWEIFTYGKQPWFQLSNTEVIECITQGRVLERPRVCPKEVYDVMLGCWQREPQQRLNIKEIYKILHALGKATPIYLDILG
Chain of High affinity nerve growth factor receptor (Homo sapiens) (P04629 33-796 limits assumed): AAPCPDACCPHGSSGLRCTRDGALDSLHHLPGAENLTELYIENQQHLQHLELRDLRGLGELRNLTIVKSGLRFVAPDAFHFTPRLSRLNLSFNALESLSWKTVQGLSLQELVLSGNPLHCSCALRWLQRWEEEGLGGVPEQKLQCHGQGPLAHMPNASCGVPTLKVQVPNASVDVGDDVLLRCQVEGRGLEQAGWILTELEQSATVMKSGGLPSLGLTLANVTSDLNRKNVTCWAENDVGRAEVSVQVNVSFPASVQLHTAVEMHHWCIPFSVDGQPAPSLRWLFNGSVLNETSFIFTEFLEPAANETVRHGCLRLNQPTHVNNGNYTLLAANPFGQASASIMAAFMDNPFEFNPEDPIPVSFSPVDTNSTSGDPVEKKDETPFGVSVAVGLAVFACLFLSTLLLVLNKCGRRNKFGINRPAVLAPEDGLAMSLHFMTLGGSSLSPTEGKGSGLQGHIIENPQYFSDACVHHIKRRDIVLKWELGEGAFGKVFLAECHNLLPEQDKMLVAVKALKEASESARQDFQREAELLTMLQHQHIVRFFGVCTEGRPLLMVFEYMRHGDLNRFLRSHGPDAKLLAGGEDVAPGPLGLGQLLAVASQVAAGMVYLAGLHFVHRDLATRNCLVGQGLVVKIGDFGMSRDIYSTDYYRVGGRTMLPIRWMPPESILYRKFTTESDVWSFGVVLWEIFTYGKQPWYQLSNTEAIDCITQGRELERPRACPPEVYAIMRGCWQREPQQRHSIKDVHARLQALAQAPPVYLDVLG
Chain of Platelet-derived growth factor receptor alpha (Homo sapiens) (P16234 whole entry): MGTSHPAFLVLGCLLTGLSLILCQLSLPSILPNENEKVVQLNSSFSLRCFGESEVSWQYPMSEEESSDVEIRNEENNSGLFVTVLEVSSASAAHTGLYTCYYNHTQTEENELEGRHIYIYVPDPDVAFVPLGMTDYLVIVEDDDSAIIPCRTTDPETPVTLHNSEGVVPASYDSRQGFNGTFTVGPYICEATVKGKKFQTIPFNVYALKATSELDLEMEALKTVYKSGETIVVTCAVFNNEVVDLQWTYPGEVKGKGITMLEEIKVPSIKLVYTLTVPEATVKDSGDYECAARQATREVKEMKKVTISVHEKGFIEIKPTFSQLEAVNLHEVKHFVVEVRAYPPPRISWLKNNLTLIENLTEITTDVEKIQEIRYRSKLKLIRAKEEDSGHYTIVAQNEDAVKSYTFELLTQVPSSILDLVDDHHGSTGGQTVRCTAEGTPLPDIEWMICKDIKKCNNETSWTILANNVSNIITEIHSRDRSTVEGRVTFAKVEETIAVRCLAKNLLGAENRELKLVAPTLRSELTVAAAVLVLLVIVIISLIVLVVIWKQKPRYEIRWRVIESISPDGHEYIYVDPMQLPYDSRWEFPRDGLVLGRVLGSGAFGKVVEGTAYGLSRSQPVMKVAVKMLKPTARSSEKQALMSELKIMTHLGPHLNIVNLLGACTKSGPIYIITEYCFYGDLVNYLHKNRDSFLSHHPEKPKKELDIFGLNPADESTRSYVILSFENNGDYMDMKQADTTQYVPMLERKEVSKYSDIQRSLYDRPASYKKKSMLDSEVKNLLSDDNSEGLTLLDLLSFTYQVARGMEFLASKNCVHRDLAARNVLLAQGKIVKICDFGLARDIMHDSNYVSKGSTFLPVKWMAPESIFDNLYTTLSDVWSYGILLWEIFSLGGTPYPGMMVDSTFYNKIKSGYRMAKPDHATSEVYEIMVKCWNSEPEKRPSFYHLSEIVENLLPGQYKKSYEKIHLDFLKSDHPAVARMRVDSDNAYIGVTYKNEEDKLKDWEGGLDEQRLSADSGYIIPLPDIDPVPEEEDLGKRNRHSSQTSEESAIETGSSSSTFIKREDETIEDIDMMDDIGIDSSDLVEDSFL

The term inhibition denotes the change of the read-out against control, counted positive when it falls. As to `CC(C)[C@H](NC(=O)c1cc(-c2cnn3cc(-c4ccc(OCCN5CCCCC5)cc4)cnc23)cs1)C(F)(F)F`, the inhibition in [1] and in assay [2] was 0% in each case. Also, the fold change (FC) in assay [3] turned out to be 0.15; in assay [4] it was 0.06; in assay [5] it was 0.
Regarding `O=C(N[C@@H](C1CC1)C(F)(F)F)c1cc(-c2cnn3cc(-c4ccc(F)cc4)cnc23)cs1`, the inhibition in [6], in assay [7] and in assay [8] was 0% in each case. In addition, in assay [9], the fold change (FC) turned out to be 0.64.
Consider `CNC(=O)c1ccccc1Oc1nc(Nc2cc(OC)c(OC)c(OC)c2)ncc1Br`, for which the inhibition in [10] came to 9%.
